{"source": "ChEMBL document CHEMBL1128310", "about": "“Antitumor imidazotetrazines. 32. Synthesis of novel imidazotetrazinones and related bicyclic heterocycles to probe the mode of action of the antitumor drug temozolomide” (J Med Chem, 1995)", "key": {"Raji": {"system": "Raji", "experiment": "In vitro cytotoxicity against Raji cell line", "format": "functional, cell-based", "details": "Homo sapiens"}, "[1]": {"experiment": "Ratio of cytotoxicity against Raji cells to that of GM892 A cells.", "format": "functional"}, "GM892A cell line [2]": {"system": "GM892A cell line", "experiment": "(§1) In vitro cytotoxicity against human lymphoblastoid cell (GM892 A)", "format": "functional, cell-based"}, "TLX-5": {"system": "TLX-5", "experiment": "In vitro cytotoxicity against mouse TLX5 lymphoma cells", "format": "functional, cell-based", "in_short": "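Mouse TLX5 lymphoma cells in exponential growth at 2×10^4 cells/mL in RPMI 1640 with 15% FCS, given drug in DMSO, triplicate wells per concentration, 72 h at 37 °C under 5% CO2. Electronic cell counting; percent of DMSO-control growth plotted and IC50 (μM) calculated.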"}, "GM892A cell line [3]": {"system": "GM892A cell line", "experiment": "as §1", "format": "functional, cell-based", "in_short": "(§2)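 Mer⁻ GM892A cells in RPMI 1640 with 10% FCS and 1% L-glutamine, seeded at 0.8×10^5 cells/mL and exposed to a range of concentrations in DMSO (≤0.5%) for 72 h. At least three populations per concentration; duplicate cell counts after subtracting the seed number. Growth compared with solvent controls and IC50 (μM) derived.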", "remark": "listed apart in the source"}, "[4]": {"experiment": "Mean rate constant for the hydrolysis of compound in buffers at pH 7.4, at 37 degrees Celsius in incubation mixture - d(A)-d(T) (1:1)", "format": "ADME", "details": "buffer", "in_short": "(§3)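 Compound incubated at 37 °C in 0.1 M phosphate or 0.1 M sodium cacodylate buffer (pH 7.4 or 6.5) with homopolymer oligonucleotide or GMP/CMP, as equimolar nucleotide bases or 10-fold molar excess of bases. Parent peak followed by HPLC for about three half-lives. Pseudo-first-order k from log(peak area) versus time, at least 10 points per run, averaged over replicate runs.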"}, "[5]": {"experiment": "Half life for the hydrolysis of compound in buffers at pH 7.4, at 37 degrees Celsius in incubation mixture - d(A)-d(T) (1:1)", "format": "ADME", "details": "buffer with d(A)-d(T) (1:1)", "in_short": "(§4)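 Compound incubated at 37 °C in 0.1 M phosphate or 0.1 M sodium cacodylate buffer (pH 7.4 or 6.5) with homopolymer oligonucleotide or GMP/CMP, as equimolar nucleotide bases or 10-fold molar excess of bases. Loss of parent was followed by HPLC (0.5% acetic acid in water/methanol 70:30) over about three half-lives. Pseudo-first-order k from log peak area versus time; t1/2 = 0.693/mean k.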"}, "[6]": {"experiment": "Mean rate constant for the hydrolysis of compound in buffers at pH 7.4 at 37 degrees Centigrade in incubation mixture - d(A)-d(T) (10:!)", "format": "ADME", "details": "buffer", "in_short": "as §3"}, "[7]": {"experiment": "Half life for the hydrolysis of compound in buffers at pH 7.4, at 37 degrees Celsius in incubation mixture - d(G)-d(C) (1:1)", "format": "ADME", "details": "buffer with d(G)-d(C) (1:1)", "in_short": "as §4"}, "GM892A cell line [8]": {"system": "GM892A cell line", "experiment": "In vitro cytotoxicity against human lymphoblastoid cell line (GM892 A)", "format": "functional, cell-based", "in_short": "as §2"}, "[9]": {"experiment": "Half life for the hydrolysis of compound in buffers at pH 7.4, at 37 degrees Centigrade in incubation mixture - 5'-GMP/5'-CMP (1:1)", "format": "ADME", "details": "buffer with 5'-GMP/5'-CMP (1:1)", "in_short": "as §4"}, "[10]": {"experiment": "Half life for the hydrolysis of compound in buffers at pH 7.4 at 37 degrees Celsius in incubation mixture - d(A)-d(T) (10:!)", "format": "ADME", "details": "buffer with d(A)-d(T) (10:1)", "in_short": "as §4"}, "[11]": {"experiment": "Half life for the hydrolysis of compound in buffers at pH 6.5, at 37 degrees Celsius in incubation mixture - d(A)-d(T) (10:1)", "format": "ADME", "in_short": "as §4"}, "[12]": {"experiment": "Mean rate constant for the hydrolysis of compound in buffers at pH 7.4, at 37 degrees Celsius in incubation mixture - d(A)-d(T) (10:1)", "details": "buffer"}, "[13]": {"experiment": "Half life for the hydrolysis of compound in buffers at pH 7.4, at 37 degrees Celsius in incubation mixture - d(A)-d(T) (10:1)", "details": "buffer with d(A)-d(T) (10:1)"}, "[14]": {"experiment": "Half life for the hydrolysis of compound in buffers at pH 6.5, at 37 degrees Celsius in incubation mixture - d(G)-d(C) (10:1)", "format": "ADME", "in_short": "as §4"}, "[15]": {"experiment": "Half life for the hydrolysis of compound in buffers at pH 7.4, at 37 degrees Centigrade in incubation mixture - d(G)-d(C) (10:1)", "format": "ADME", "in_short": "as §4"}, "[16]": {"experiment": "Mean rate constant for the hydrolysis of compound in buffers at pH 7.4, at 37 degrees Celsius in incubation mixture - 5'-GMP/5'-CMP (1:1)", "format": "ADME", "details": "buffer", "in_short": "as §3"}, "[17]": {"experiment": "Mean rate constant for the hydrolysis of compound in buffers at pH 7.4, at 37 degrees Celsius in incubation mixture - d(G)-d(C) (1:1)", "format": "ADME", "details": "buffer", "in_short": "as §3"}, "GM892A cell line [18]": {"system": "GM892A cell line", "experiment": "In vitro cytotoxicity against human lymphoblast cell line (GM892 A).", "format": "functional, cell-based", "in_short": "as §2"}}, "data": [{"compound": "CN(N=O)C(N)=O.Cl.Cl.Cl", "values": [{"measurement": "IC50", "setting": "Raji", "result": 259, "unit": "µM"}, {"measurement": "Ratio", "setting": "[1]", "result": 7.4}, {"measurement": "IC50", "setting": "GM892A cell line [2]", "result": 35, "unit": "µM"}]}, {"compound": "Nc1nc(O)cc(-c2ccc(NC(=O)c3ncn4c(=O)n(CCCl)nnc34)cc2)n1", "values": [{"measurement": "IC50", "setting": "TLX-5", "result": 25, "unit": "µM"}]}, {"compound": "NC(=O)c1cccc2c(=O)n(-c3ccccc3)nnc12", "values": [{"measurement": "IC50", "setting": "TLX-5", "result": "> 500", "unit": "µM"}]}, {"compound": "Cn1nnc2c(C(N)=O)cnn2c1=O", "values": [{"measurement": "IC50", "setting": "Raji", "result": 270, "unit": "µM"}, {"measurement": "Ratio", "setting": "[1]", "result": 51}, {"measurement": "IC50", "setting": "GM892A cell line [2]", "result": 5.3, "unit": "µM"}]}, {"compound": "CNC(=O)c1nnc2c(O)n(C)nnc1-2", "values": [{"measurement": "IC50", "setting": "Raji", "result": "> 500", "unit": "µM"}, {"measurement": "IC50", "setting": "GM892A cell line [2]", "result": "> 500", "unit": "µM"}]}, {"compound": "Cn1nnc2c(C(N)=O)cccc2c1=O", "values": [{"measurement": "IC50", "setting": "TLX-5", "result": "> 500", "unit": "µM"}]}, {"compound": "NC(=O)c1ccc2c(=O)n(CCCl)nnc2c1", "values": [{"measurement": "IC50", "setting": "TLX-5", "result": 350, "unit": "µM"}]}, {"compound": "O=C(O)c1ncn2c(=O)n(CCCl)nnc12", "values": [{"measurement": "IC50", "setting": "TLX-5", "result": 15.8, "unit": "µM"}]}, {"compound": "Cn1nnc2c(C(=O)NCCCN(CCCN)CCCCN)ncn2c1=O", "values": [{"measurement": "IC50", "setting": "Raji", "result": "> 500", "unit": "µM"}, {"measurement": "IC50", "setting": "GM892A cell line [2]", "result": "> 500", "unit": "µM"}]}, {"compound": "NC(=O)c1ccc2c(=O)n(-c3ccccc3)nnc2c1", "values": [{"measurement": "IC50", "setting": "TLX-5", "result": 140, "unit": "µM"}]}, {"compound": "CCn1nnc2cc(C(N)=O)ccc2c1=O", "values": [{"measurement": "IC50", "setting": "TLX-5", "result": 108, "unit": "µM"}]}, {"compound": "Cn1nnc2cc(C(N)=O)ccc2c1=O", "values": [{"measurement": "IC50", "setting": "TLX-5", "result": 380, "unit": "µM"}]}, {"compound": "NC(=O)c1cccc2c(=O)n(CCCl)nnc12", "values": [{"measurement": "IC50", "setting": "TLX-5", "result": 225, "unit": "µM"}]}, {"compound": "NC(=O)c1ccc(NC(=O)c2ncn3c(=O)n(CCCl)nnc23)cc1", "values": [{"measurement": "IC50", "setting": "TLX-5", "result": 37, "unit": "µM"}]}, {"compound": "NC(=O)c1ccccc1NC(=O)c1ncn2c(=O)n(CCCl)nnc12", "values": [{"measurement": "IC50", "setting": "TLX-5", "result": 13, "unit": "µM"}]}, {"compound": "NC(=O)Cn1nnc2c(C(N)=O)cccc2c1=O", "values": [{"measurement": "IC50", "setting": "TLX-5", "result": "> 500", "unit": "µM"}]}, {"compound": "NC(=O)c1cccc2c(O)nnnc12", "values": [{"measurement": "IC50", "setting": "TLX-5", "result": 400, "unit": "µM"}]}, {"compound": "NC(=O)c1cccc(NC(=O)c2ncn3c(=O)n(CCCl)nnc23)c1", "values": [{"measurement": "IC50", "setting": "TLX-5", "result": 35, "unit": "µM"}]}, {"compound": "NC(=O)c1ccc(NC(=O)c2ncn3c(=O)n(CCCl)nnc23)c(C(N)=O)c1", "values": [{"measurement": "IC50", "setting": "TLX-5", "result": 375, "unit": "µM"}]}, {"compound": "CCn1nnc2c(C(N)=O)ncn2c1=O", "values": [{"measurement": "IC50", "setting": "Raji", "result": 435, "unit": "µM"}, {"measurement": "Ratio", "setting": "[1]", "result": 2.4}, {"measurement": "IC50", "setting": "GM892A cell line [2]", "result": 180, "unit": "µM"}]}, {"compound": "CCn1nnc2c(C(N)=O)cccc2c1=O", "values": [{"measurement": "IC50", "setting": "TLX-5", "result": 325, "unit": "µM"}]}, {"compound": "O=C(Nc1ccccc1)c1ncn2c(=O)n(CCCl)nnc12", "values": [{"measurement": "IC50", "setting": "TLX-5", "result": 1.25, "unit": "µM"}]}, {"compound": "CN(C)/N=N/c1[nH]cnc1C(N)=O", "note": "[DACARBAZINE]", "values": [{"measurement": "IC50", "setting": "Raji", "result": 128, "unit": "µM"}, {"measurement": "Ratio", "setting": "[1]", "result": 9}, {"measurement": "IC50", "setting": "GM892A cell line [3]", "result": 14, "unit": "µM"}]}, {"compound": "NC(=O)c1ncn2c(=O)n(CCCl)nnc12", "note": "[MITOZOLOMIDE]", "values": [{"measurement": "Mean rate constant", "setting": "[4]", "result": 0.00915, "unit": "min⁻¹"}, {"measurement": "half-life", "setting": "[5]", "result": 1.26, "unit": "h"}, {"measurement": "Mean rate constant", "setting": "[6]", "result": 0.0122, "unit": "min⁻¹"}, {"measurement": "IC50", "setting": "Raji", "result": 39, "unit": "µM"}, {"measurement": "half-life", "setting": "[7]", "result": 1.22, "unit": "h"}, {"measurement": "IC50", "setting": "GM892A cell line [8]", "result": 4.8, "unit": "µM"}, {"measurement": "half-life", "setting": "[9]", "result": 1.18, "unit": "h"}, {"measurement": "half-life", "setting": "[10]", "result": 0.947, "unit": "h"}, {"measurement": "T1/2", "setting": "[11]; buffer", "result": 5.777, "unit": "h"}, {"measurement": "half-life", "setting": "[11]; buffer with d(A)-d(T) (10:1)", "result": 7.45, "unit": "h"}, {"measurement": "Mean rate constant", "setting": "[12]", "result": 0.00932, "unit": "min⁻¹"}, {"measurement": "half-life", "setting": "[13]", "result": 1.24, "unit": "h"}, {"measurement": "IC50", "setting": "TLX-5", "result": 2.5, "unit": "µM"}, {"measurement": "Ratio", "setting": "[1]", "result": 8.1}, {"measurement": "T1/2", "setting": "[14]; buffer", "result": 5.747, "unit": "h"}, {"measurement": "half-life", "setting": "[14]; buffer with d(G)-d(C) (10:1)", "result": 7.5, "unit": "h"}, {"measurement": "T1/2", "setting": "[15]; buffer", "result": 0.947, "unit": "h"}, {"measurement": "half-life", "setting": "[15]; buffer with d(G)-d(C) (10:1)", "result": 1.27, "unit": "h"}, {"measurement": "Mean rate constant", "setting": "[16]", "result": 0.00979, "unit": "min⁻¹"}, {"measurement": "Mean rate constant", "setting": "[17]", "result": 0.0094, "unit": "min⁻¹"}]}, {"compound": "Cn1nnc2c(C(N)=O)ncn2c1=O", "note": "[TEMOZOLOMIDE]", "values": [{"measurement": "IC50", "setting": "Raji", "result": 175, "unit": "µM"}, {"measurement": "IC50", "setting": "GM892A cell line [18]", "result": 7.6, "unit": "µM"}, {"measurement": "IC50", "setting": "TLX-5", "result": 5, "unit": "µM"}, {"measurement": "Ratio", "setting": "[1]", "result": 23}]}]}
